Test results: ChEMBL document CHEMBL1126047, “Novel non-nucleoside inhibitors of HIV-1 reverse transcriptase. 2. Tricyclic pyridobenzoxazepinones and dibenzoxazepinones” (J Med Chem, 1992)

What was measured:
[1] = target: Human immunodeficiency virus type 1 reverse transcriptase (Human immunodeficiency virus 1) (UniProt Q72547); assay: Inhibition of HIV-1 reverse transcriptase at a concentration of 1 uM
Outline: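 Recombinant p66/p51 heterodimer RT (>95% homogeneous) at 0.5 nM, with poly(rC):oligo(dG) 0.8 µg/mL and 500 nM [3H]dGTP. Compound in DMSO, diluted in buffer; enzyme-started, 1 h at room temperature. TCA/pyrophosphate-precipitated product filtered and counted; inhibition versus no-compound reactions.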

[2] = target: Human immunodeficiency virus type 1 reverse transcriptase (Human immunodeficiency virus 1, UniProt Q72547); assay: In vitro inhibitory activity against HIV-1 reverse transcriptase.
T-cell = assay: In vitro inhibitory activity against HIV-1(IIIB) replication in human T-cells (c8166).; format: functional, cell-based
Outline: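 CD4+ human T-cell line c8166 infected with HIV-1 IIIB. Syncytia formation scored, with IC50 taken as the concentration giving a 50% reduction in centers of syncytia.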

SMILES | inhibition [1] [%] | IC50 [2] [nM] | IC50 (T-cell) [nM]
CCCN1C(=O)c2ccccc2Oc2nc(Cl)ccc21 | 68 | 210 | –
CCCN1C(=O)c2ccccc2S(=O)(=O)c2ccccc21 | 31 | – | –
CON1C(=O)c2ccccc2Oc2ccccc21 | 36 | – | –
Cc1cc2c(cc1C)N(C)C(=O)c1cc(N)cnc1O2 | 72 | 322 | –
Cc1ccc2c(c1)Oc1ccc(C#N)cc1C(=O)N2C | 69 | 280 | –
C=CCN1C(=O)c2cccnc2Oc2ccccc21 | 40 | – | –
CCCN1C(=O)c2cc(N)ccc2Oc2cc(C)c(C)cc21 | 87 | 165 | –
CCCN1C(=O)c2ccccc2Oc2ccccc21 | 72 | 375 | –
Cc1ccc2c(c1)Oc1ccc(O)cc1C(=O)N2C | 58 | 640 | –
Cc1ccc2c(c1)Oc1ccccc1C(=O)N2C | 66 | 600 | –
CC(C)CN1C(=O)c2ccccc2Oc2ncccc21 | 29 | – | –
CCCN1C(=O)c2ccccc2Sc2ccccc21 | 77 | 400 | –
COC(=O)c1cc(C)cc2c1N(C)C(=O)c1cccnc1O2 | 95 | 22 | –
CCCN1C(=O)c2cc(N)ccc2Oc2ccc(C)cc21 | 53 | – | –
CCCN1C(=S)c2ccccc2Oc2ccccc21 | 46 | 2200 | –
CCN1C(=O)c2cc([N+](=O)[O-])ccc2Oc2ccccc21 | 23 | – | –
Cc1ccc2c(c1)Oc1ncccc1C(=O)N2C | 43 | – | –
Cc1ccc2c(c1)Oc1ccc(N)cc1C(=O)N2C | 96 | 30 | –
CCCN1C(=O)c2ccccc2[S+]([O-])c2ccccc21 (configuration not stated) | 20 | – | –
CCN1C(=O)c2cc(N)ccc2Oc2ccc(C)cc21 | 76 | 240 | –
Cc1cc(C)c2c(c1)Oc1ccc(N)cc1C(=O)N2C | 95 | 20 | –
C=CCN1C(=O)c2ccccc2Oc2ccccc21 | 58 | 465 | –

SMILES | inhibition [1] [%] | IC50 [2] [nM] | IC50 (T-cell) [nM]
COC(=N)c1cc(C)cc2c1N(C)C(=O)c1cccnc1O2 | 0 | – | –
CCN1C(=O)c2cc(N)ccc2Oc2cc(C)cc(C)c21 | 95 | 43 | –
CCCN1C(=O)c2cccnc2Oc2ncccc21 | 5 | – | –
CCN1C(=O)c2cc(N)cnc2Oc2cc(C)c(C)cc21 | 83 | 71 | –
Cc1cc(C#N)c2c(c1)Oc1ncccc1C(=O)N2C | 88 | 55 | –
CCN1C(=O)c2cccnc2Oc2cccc(N)c21 | 33 | – | –
CN1C(=O)c2cc(N)ccc2Oc2ccccc21 | 73 | 180 | –
O=C1Nc2ccccc2Oc2ccccc21 | 30 | – | –
CCN1C(=O)c2cccnc2Oc2cc(C)cc(N)c21 | 73 | 132 | –
O=C1c2ccccc2Oc2ccccc2N1O | 15 | – | –
Cc1cc(C)c2c(c1)Oc1ncc(N)cc1C(=O)N2C | 92 | 46 | 115
CC(C)N1C(=O)c2ccccc2Oc2ccccc21 | 73 | 340 | –
CN1C(=O)c2cccnc2Oc2ccccc21 | 23 | – | –
CN1C(=O)c2cccnc2Oc2cc(N)ccc21 | 0 | – | –
CCN1C(=S)c2cccnc2Oc2cc(C)cc(C)c21 | 82 | 90 | –
Cc1cc2c(c(C(N)=O)c1)N(C)C(=O)c1cccnc1O2 | 31 | – | –
CN(C)c1ccc2c(c1)Oc1ncccc1C(=O)N2C | 34 | – | –
CCN1C(=O)c2cccnc2Oc2ccccc21 | 25 | – | –
CCN1C(=O)c2cccnc2Oc2cccc([N+](=O)[O-])c21 | 58 | 343 | –
CCN1Cc2ccccc2Oc2ccccc21 | 12 | – | –
CCCN1C(=O)c2cc(N)ccc2Oc2cccc(C)c21 | 70 | 260 | –
CN1C(=O)c2cccnc2Oc2cccc(C#N)c21 | 29 | – | –

SMILES | inhibition [1] [%] | IC50 [2] [nM] | IC50 (T-cell) [nM]
CN1C(=O)c2ccccc2Oc2ncccc21 | 2 | – | –
Cc1cc2c(cc1C)N(C(C)C)C(=O)c1cc(N)cnc1O2 | 89 | 45 | –
CN1C(=O)c2ccccc2Oc2nc(Cl)ccc21 | 21 | – | –
CCN1C(=O)c2cccnc2Oc2cc(C)cc(C#N)c21 | 96 | 19 | –
CN1C(=O)c2ccccc2Oc2cc(N)ccc21 | 20 | – | –
Cc1cc(CO)c2c(c1)Oc1ncccc1C(=O)N2C | 39 | – | –
CCCN1C(=O)c2cc(N)ccc2Oc2ccc(C)c(C)c21 | 63 | 670 | –
Cc1cc(N)c2c(c1)Oc1ncccc1C(=O)N2C | 53 | 1000 | –
CCCN1C(=O)c2cccnc2Oc2ccccc21 | 31 | – | –
CNc1ccc2c(c1)C(=O)N(C)c1ccccc1O2 | 40 | – | –
COc1ccc2c(c1)Oc1ncccc1C(=O)N2C | 24 | – | –
CCN1C(=O)c2cccnc2Oc2cc(C)cc(C)c21 | 92 | 29 | –
Cc1cccc2c1NC(=O)c1cc(N)ccc1O2 | 31 | – | –
CCN1C(=O)c2cccnc2Oc2cc(C)cc([N+](=O)[O-])c21 | 85 | 31 | –
CN1C(=O)c2cccnc2Oc2cc(O)ccc21 | 14 | – | –
CN1C(=O)c2cccnc2Oc2cc([N+](=O)[O-])ccc21 | 0 | – | –
CCN1C(=O)c2cc(N)cnc2Oc2cc(C)cc(C)c21 | 93 | 27 | 54
CN1C(=O)c2ccc(N)cc2Oc2ccccc21 | 19 | – | –
CSCCN1C(=O)c2ccccc2Oc2nc(Cl)ccc21 | 79 | 72 | –
CCN1C(=O)c2ccccc2Oc2nc(Cl)ccc21 | 35 | – | –
Cc1cc2c(c(S(C)(=O)=O)c1)N(C)C(=O)c1cccnc1O2 | 27 | – | –
Cc1cc2c(c([N+](=O)[O-])c1)N(C)C(=O)c1cccnc1O2 | 85 | 23 | –

SMILES | inhibition [1] [%] | IC50 [2] [nM] | IC50 (T-cell) [nM]
CN1C(=O)c2cccnc2Oc2cc(F)ccc21 | 3 | – | –
Cc1cccc2c1N(C)C(=O)c1ccccc1O2 | 36 | – | –
CN1C(=O)c2ccccc2Oc2ccccc21 | 20 | – | –
CCCN1C(=O)c2cc(N)ccc2Oc2c(C)cc(C)cc21 | 52 | 900 | –
Cc1cc(C)c2c(c1)Oc1ccccc1C(=O)N2C | 86 | 57 | 38
Cc1ccc2c(c1)Oc1ncc([N+](=O)[O-])cc1C(=O)N2C | 0 | – | –
CCN1C(=O)c2cc(N)ccc2Oc2cccc(C)c21 | 90 | 60 | –
Cc1cc(C)c2c(c1)Oc1ccccc1C(=O)N2 | 39 | – | –
Cc1cc(C)c2c(n1)Oc1ccccc1C(=O)N2C | 25 | – | –
CN1C(=O)c2cc(CN)ccc2Oc2ccccc21 | 0 | – | –
Cc1ccc2c(c1)Oc1ncccc1C(=O)N2 | 5 | – | –
CN1C(=O)c2cc(C#N)ccc2Oc2ccccc21 | 12 | – | –
Cc1cc(C)c2c(c1)Oc1ccc(C#N)cc1C(=O)N2C | 77 | 50 | 31
CCN1C(=O)c2ccccc2Oc2ccccc21 | 54 | 560 | –
CCCN1C(=O)c2cc(N)ccc2Oc2cc(C)ccc21 | 84 | 130 | –
CCN1C(=O)c2cc(N)ccc2Oc2ccccc21 | 82 | 145 | –
Cc1cc(C)c2c(c1)Oc1ccc(O)cc1C(=O)N2C | 80 | 63 | 88
Cc1ccc2c(c1)Oc1ncc(N)cc1C(=O)N2C | 57 | 250 | –
Cc1cc2c(c(C(=O)O)c1)N(C)C(=O)c1cccnc1O2 | 0 | – | –
